SR-BI DiI inh = inhibitors of mouse SR-BI mediated HDL lipid uptake; ldlA[mSR-BI] CHO cells, DiI-HDL uptake fluorescence, 3 h; inhibition, % at 12.5 µM; 320,000 compounds, 0.96% hits;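 active means mean replicate inhibition of at least 70% and a set share of replicates each scoring 70 or more; inconclusive means meets just one of the two criteria; inactive means fails both criteria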;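 further: 0% = median of neutral control wells and 100% = median of positive control wells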
CDK5 inh = blocks human CDK5/p35 kinase activity | Q00535+Q15078 | Recombinant CDK5/p35, ADP-Glo luminescence, 60 min | inhibition, % at 10 µM | 330,000 compounds, 0.01% hits | AID 488839;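 active means highest replicate inhibition of at least 50% and at least 75% of replicates reaching 50%; inconclusive means only one of the two criteria met; inactive means both criteria failed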;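 further: plate controls were DMSO neutral control for no effect and GW8510 at 10 µM for full effect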
dFosB act = activators of mouse delta FosB homodimer. purified delta FosB, TAMRA-CDK5 oligo fluorescence polarization; percent of positive-control signal above neutral wells. activation, % at 25 µM. 340,000 compounds, 0.99% hits. P13346;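 active means mean activation above about 17%, with every replicate also reaching it, limit read from the data, passing the limit was not always enough; inconclusive means only one of the two conditions met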
DYRK1A inh = blocks rat Dyrk1A kinase activity; Q63470; ADP-Glo luminescence, NFATc1 peptide; inhibition, % at 12.5 µM; 310,000 compounds, 0.43% hits;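 further: plate controls were vehicle with enzyme for no effect and no enzyme for full effect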
SR-BI DiI-HDL act = enhances SR-BI lipid uptake from DiI-HDL; activation, % at 12.5 µM; AID 504775; 320,000 compounds, 0.096% hits; CHO ldlA[mSR-BI] cells, DiI-HDL uptake fluorescence, 3 h; 100 = double the neutral-control signal;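 active means mean replicate activation of at least 60% and every replicate at or above 60%; inconclusive means mean or all-replicate condition met, but not both; inactive means mean below 60% and not all replicates reaching 60%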;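 further: 0% = median plate neutral-control signal and 100% = twice that signal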
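Assay system: LDL receptor-deficient CHO ldlA cells overexpressing murine SR-BI / Medium: BSA-supplemented, HEPES-buffered Ham's F12, pH 7.4 / Probe or stimulus: DiI-labelled HDL at 10 µg/mL final / Timing: compound with DiI-HDL co-incubation, 3 h at 37 °C / Technique: bottom-read cell fluorescence after medium removal, ex 550/em 595 nm / Measure: HDL uptake via cellular fluorescence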
NSD2 inh = inhibitors of human histone methyltransferase NSD2; O96028; NSD2 peptide methylation, AlphaScreen, 120 min; 310,000 compounds, 0.54% hits; inhibition, % at 12.5 µM
Target sequence (O96028 whole entry, looked up): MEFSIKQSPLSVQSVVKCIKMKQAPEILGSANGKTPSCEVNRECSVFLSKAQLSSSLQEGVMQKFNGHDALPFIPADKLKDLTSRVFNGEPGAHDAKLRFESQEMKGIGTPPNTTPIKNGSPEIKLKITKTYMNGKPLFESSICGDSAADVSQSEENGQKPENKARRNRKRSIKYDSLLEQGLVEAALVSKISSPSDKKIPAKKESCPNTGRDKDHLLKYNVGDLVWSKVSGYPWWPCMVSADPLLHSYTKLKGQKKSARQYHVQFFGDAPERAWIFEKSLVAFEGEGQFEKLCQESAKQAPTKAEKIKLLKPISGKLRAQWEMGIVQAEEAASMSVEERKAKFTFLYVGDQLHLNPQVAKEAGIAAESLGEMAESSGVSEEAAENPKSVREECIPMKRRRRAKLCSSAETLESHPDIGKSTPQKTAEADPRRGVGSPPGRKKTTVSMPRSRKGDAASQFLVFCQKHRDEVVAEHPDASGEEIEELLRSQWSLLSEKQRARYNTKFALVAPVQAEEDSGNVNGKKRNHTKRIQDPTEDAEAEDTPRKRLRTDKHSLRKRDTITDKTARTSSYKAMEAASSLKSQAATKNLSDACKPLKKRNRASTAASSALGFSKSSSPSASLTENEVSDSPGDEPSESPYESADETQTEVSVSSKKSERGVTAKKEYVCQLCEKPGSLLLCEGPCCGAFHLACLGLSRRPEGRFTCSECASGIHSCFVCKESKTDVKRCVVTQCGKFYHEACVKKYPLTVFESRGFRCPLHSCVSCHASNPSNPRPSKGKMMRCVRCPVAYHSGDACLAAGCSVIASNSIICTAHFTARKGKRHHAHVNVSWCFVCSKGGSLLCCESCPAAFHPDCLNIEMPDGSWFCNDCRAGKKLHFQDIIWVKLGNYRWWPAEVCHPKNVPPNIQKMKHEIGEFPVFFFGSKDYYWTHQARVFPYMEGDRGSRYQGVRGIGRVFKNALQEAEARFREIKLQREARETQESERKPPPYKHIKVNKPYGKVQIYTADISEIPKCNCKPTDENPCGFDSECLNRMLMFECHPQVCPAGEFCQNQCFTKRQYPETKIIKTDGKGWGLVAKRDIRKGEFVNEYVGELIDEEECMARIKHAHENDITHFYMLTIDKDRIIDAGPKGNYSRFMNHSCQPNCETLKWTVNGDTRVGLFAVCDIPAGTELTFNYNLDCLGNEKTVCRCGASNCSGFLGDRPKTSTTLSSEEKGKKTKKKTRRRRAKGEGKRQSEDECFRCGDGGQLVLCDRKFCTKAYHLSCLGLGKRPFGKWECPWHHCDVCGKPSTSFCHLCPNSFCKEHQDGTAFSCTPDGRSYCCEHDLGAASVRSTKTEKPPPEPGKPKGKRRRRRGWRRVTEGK
The depositor's hits bear a star. In the library only some 2.5% were active in any assay of this set; here they are far more common. Unless noted, no stated cut-off is given here; in the data, active means inhibition above about 50%; inactive means the rest.

Screening CC(=O)c1c(C)[nH]c(C(=O)Nc2cccc(S(=O)(=O)N(C)c3ccccc3)c2)c1C returned SR-BI DiI inh 80*, CDK5 inh 0, dFosB act -6, DYRK1A inh -2, SR-BI DiI-HDL act -80 and NSD2 inh 4.
For O=C(N/N=C\c1c(O)ccc2ccccc12)c1ccc(O)cc1 the results were SR-BI DiI inh 94*, CDK5 inh 1, dFosB act inconclusive, DYRK1A inh 11, SR-BI DiI-HDL act -94 and NSD2 inh 2.
For CCN(CC)S(=O)(=O)c1cccc(C(=O)NC(C(=O)NNC(=O)c2ccccc2F)C(C)C)c1 (centres undefined) the results were SR-BI DiI inh -12, CDK5 inh -1, dFosB act -1, DYRK1A inh 0, SR-BI DiI-HDL act 12 and NSD2 inh -1.
`Cc1nc2c(sc(=S)n2Cc2ccco2)c(=O)n1CC(=O)Nc1ccccc1Cl` gave SR-BI DiI inh -18, CDK5 inh -12, dFosB act 56*, DYRK1A inh 4, SR-BI DiI-HDL act 18 and NSD2 inh -4.
For CCOc1cccc(=O)c2c(C)n(Cc3ccccc3)c(C)c12 the results were CDK5 inh -1, dFosB act -4, DYRK1A inh 8 and NSD2 inh 2.
Screening COCCOC(=O)C1=C(C)NC(=S)NC1/C=C/c1ccccc1 (centres undefined) returned SR-BI DiI inh 40, CDK5 inh 0, dFosB act -2, DYRK1A inh -2, SR-BI DiI-HDL act -40 and NSD2 inh -1.
For Cc1cc(Br)ccc1OCC(=O)NNC(=O)c1ccc(NC(=O)C2CC2)cc1 the results were SR-BI DiI inh 47, CDK5 inh -1, dFosB act 13, DYRK1A inh -1, SR-BI DiI-HDL act -47 and NSD2 inh -5.
For CC1=NOC(=O)/C1=C\c1ccc(-c2ccc(Cl)cc2Cl)o1 the results were SR-BI DiI inh 129*, CDK5 inh -2, dFosB act -1, DYRK1A inh -1, SR-BI DiI-HDL act -129 and NSD2 inh 13.
For NS(=O)(=O)c1cc(C(=O)NC2CCSc3ccccc32)ccc1Cl (centres undefined) the results were SR-BI DiI inh 5, CDK5 inh -16, dFosB act -24, DYRK1A inh 3, SR-BI DiI-HDL act -5 and NSD2 inh 180*.
Screening S=C(Nc1ccc(Cl)cc1)Nc1cccc2cnccc12 returned SR-BI DiI inh -9, CDK5 inh 4, dFosB act 2, DYRK1A inh 26, SR-BI DiI-HDL act 9 and NSD2 inh 13.
CC1C(=O)C(C)C(c2cc(Br)ccc2O)NC1c1cc(Br)ccc1O (centres undefined) was read as SR-BI DiI inh 83*, CDK5 inh 1, dFosB act inconclusive, DYRK1A inh -2, SR-BI DiI-HDL act -83 and NSD2 inh 1.
COc1ccc(Cl)cc1NC(=O)COC(=O)CCNS(=O)(=O)c1cccs1 was read as SR-BI DiI inh -21, CDK5 inh -1, dFosB act -2, DYRK1A inh 1, SR-BI DiI-HDL act 21 and NSD2 inh 10.
Screening Cc1cc(/C=C2\NC(=S)N(C)C2=O)ccc1N1CCCC1 returned SR-BI DiI inh 48, CDK5 inh -1, dFosB act -10, DYRK1A inh 2, SR-BI DiI-HDL act -48 and NSD2 inh -6.
`Cn1cccc1C(=O)N1CCN(S(=O)(=O)c2ccc([N+](=O)[O-])cc2)CC1` gave NSD2 inh 2.
COc1cc(/C=N/NC(N)=S)ccc1OCC(=O)Nc1ccc(C)c(C)c1 was read as SR-BI DiI inh 73*, CDK5 inh 0, dFosB act -1, DYRK1A inh -1, SR-BI DiI-HDL act -73 and NSD2 inh 6.
O=C(Nc1ccc(-c2csc(Nc3ccccc3)n2)cc1)c1ccccc1 was read as SR-BI DiI inh 86*, CDK5 inh 1, dFosB act -7, DYRK1A inh 7 and SR-BI DiI-HDL act -86.
For CCOc1ccc(-c2c(C(=O)N/N=C/c3ccc(C)cc3)nnn2-c2nonc2N)cc1 the results were SR-BI DiI inh 44, CDK5 inh 0, dFosB act 34*, DYRK1A inh -1, SR-BI DiI-HDL act -44 and NSD2 inh -1.
CCOc1ccc(C(=O)Nc2ccc(N3CCN(C(C)=O)CC3)cc2)cc1[N+](=O)[O-] was read as SR-BI DiI inh 72*, CDK5 inh -3, dFosB act -9, DYRK1A inh -2, SR-BI DiI-HDL act -46 and NSD2 inh 6.
CCN(CC)CCCN1C(=O)c2oc3ccccc3c(=O)c2C1c1cccc(OC)c1OC (centres undefined) was read as SR-BI DiI inh -34, CDK5 inh 1, dFosB act -5, DYRK1A inh -9, SR-BI DiI-HDL act 34 and NSD2 inh 15.
For Cc1ccc2c(c1)c1c3n2CC(=C2C(=O)OC(C)(C)OC2=O)NC3CCC1 (centres undefined) the results were SR-BI DiI inh 78*, CDK5 inh 0, dFosB act -16, DYRK1A inh -4 and SR-BI DiI-HDL act -78.
For C[C@]12C=C[C@H](O)CC1=CCC1C2CC[C@@]2(C)C1CCC21OCCO1 (some centres undefined) the results were SR-BI DiI inh 7, CDK5 inh -2, dFosB act -2, SR-BI DiI-HDL act -7 and NSD2 inh -2.
Cc1c(C(=O)N2CCCC2)oc2c1-c1nn(CC(=O)NCCCOC(C)C)cc1CC2 was read as SR-BI DiI inh -2, dFosB act 2, SR-BI DiI-HDL act 2 and NSD2 inh 138*.
Screening O=S(=O)(CS(=O)(=O)c1ccc(Br)cc1)c1ccc(Br)cc1 returned NSD2 inh 1.
`CCCNC(=O)C(CC)NC(=O)c1ccc(C#N)cc1` (centres undefined) gave SR-BI DiI inh -62, CDK5 inh -3, dFosB act 1, DYRK1A inh 2 and SR-BI DiI-HDL act 62*.
Screening COCCn1c(SCC(=O)NCCCN2CCCC2=O)nc2sc3c(c2c1=O)CCCC3 returned SR-BI DiI inh -18, CDK5 inh 1, dFosB act -7, SR-BI DiI-HDL act 18 and NSD2 inh 1.
CCCCCCCCCCCCCCCC[n+]1ccc(/C=N/O)cc1 was read as SR-BI DiI inh 0, CDK5 inh -1, dFosB act 38*, DYRK1A inh -4 and SR-BI DiI-HDL act 0.
For COc1ccc(C=NN=C2c3ccccc3-c3ccccc32)cc1OC the results were SR-BI DiI inh 79*, CDK5 inh 1, dFosB act -15, DYRK1A inh 3, SR-BI DiI-HDL act -79 and NSD2 inh -2.

Bioassay records from PubChem BioAssay.
